From ChEMBL document CHEMBL2321753, “Synthesis and biological evaluation of radioiodinated quinacrine-based derivatives for SPECT imaging of Aβ plaques” (Eur J Med Chem, 2013)

Key:
Brain [1] = assay: Ratio of drug level in brain after 2 mins to brain after 60 mins in ddY mouse brain at 0.1 to 0.4 uCi, iv; assay type: ADME, organism-based; details: in vivo
Method in brief: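 ddY mice (5 weeks, 22–25 g) given [125I]ligand (0.1–0.4 µCi) iv in PBS/DMSO. Brain radioactivity (% dose/g) measured by gamma counting at 2 and 60 min, and the 2 min/60 min ratio taken as a washout index.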

Heart [2] = assay: Biodistribution in ddY mouse heart at 0.1 to 0.4 uCi, iv after 60 mins by gamma counting; assay type: ADME, organism-based; details: in vivo, 1 h
Method in brief: (§1)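 [125I]ligand (0.1–0.4 µCi) in 100 µL PBS (pH 7.4) containing 30 µL DMSO, injected into the tail vein of ddY mice (5 weeks, 22–25 g). Mice sacrificed at 2, 10, 30 and 60 min. Organs removed, weighed and gamma-counted. Values are % injected dose per gram, except stomach as % dose per organ. Mean (SD) of 3–6 mice per time point.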

Pancreas [3] = assay: Biodistribution in ddY mouse pancreas at 0.1 to 0.4 uCi, iv after 60 mins by gamma counting; assay type: ADME, organism-based; details: in vivo, 1 h; method in brief: as §1
Stomach [4] = assay: Biodistribution in ddY mouse stomach assessed per organ at 0.1 to 0.4 uCi, iv after 60 mins by gamma counting; assay type: ADME, organism-based; details: in vivo, 1 h; method in brief: as §1
Lung [5] = assay: Biodistribution in ddY mouse lung at 0.1 to 0.4 uCi, iv after 60 mins by gamma counting; assay type: ADME, organism-based; details: in vivo, 1 h; method in brief: as §1
Spleen [6] = assay: Biodistribution in ddY mouse spleen at 0.1 to 0.4 uCi, iv after 60 mins by gamma counting; assay type: ADME, organism-based; details: in vivo, 1 h; method in brief: as §1
Intestine [7] = assay: Biodistribution in ddY mouse intestine at 0.1 to 0.4 uCi, iv after 60 mins by gamma counting; assay type: ADME, organism-based; details: in vivo, 1 h; method in brief: as §1
Kidney [8] = assay: Biodistribution in ddY mouse kidney at 0.1 to 0.4 uCi, iv after 60 mins by gamma counting; assay type: ADME, organism-based; details: in vivo, 1 h; method in brief: as §1
Liver [9] = assay: Biodistribution in ddY mouse liver at 0.1 to 0.4 uCi, iv after 60 mins by gamma counting; assay type: ADME, organism-based; details: in vivo, 1 h; method in brief: as §1
Brain [10] = assay: Biodistribution in ddY mouse brain at 0.1 to 0.4 uCi, iv after 60 mins by gamma counting; assay type: ADME, organism-based; details: in vivo, 1 h; method in brief: as §1
Blood [11] = assay: Biodistribution in ddY mouse blood at 0.1 to 0.4 uCi, iv after 60 mins by gamma counting; assay type: ADME, organism-based; details: in vivo, 1 h; method in brief: as §1
Heart [12] = assay: Biodistribution in ddY mouse heart at 0.1 to 0.4 uCi, iv after 30 mins by gamma counting; assay type: ADME, organism-based; details: in vivo, 0.5 h; method in brief: as §1
Pancreas [13] = assay: Biodistribution in ddY mouse pancreas at 0.1 to 0.4 uCi, iv after 30 mins by gamma counting; assay type: ADME, organism-based; details: in vivo, 0.5 h; method in brief: as §1
Stomach [14] = assay: Biodistribution in ddY mouse stomach assessed per organ at 0.1 to 0.4 uCi, iv after 30 mins by gamma counting; assay type: ADME, organism-based; details: in vivo, 0.5 h; method in brief: as §1
Lung [15] = assay: Biodistribution in ddY mouse lung at 0.1 to 0.4 uCi, iv after 30 mins by gamma counting; assay type: ADME, organism-based; details: in vivo, 0.5 h; method in brief: as §1
Spleen [16] = assay: Biodistribution in ddY mouse spleen at 0.1 to 0.4 uCi, iv after 30 mins by gamma counting; assay type: ADME, organism-based; details: in vivo, 0.5 h; method in brief: as §1
Intestine [17] = assay: Biodistribution in ddY mouse intestine at 0.1 to 0.4 uCi, iv after 30 mins by gamma counting; assay type: ADME, organism-based; details: in vivo, 0.5 h; method in brief: as §1
Kidney [18] = assay: Biodistribution in ddY mouse kidney at 0.1 to 0.4 uCi, iv after 30 mins by gamma counting; assay type: ADME, organism-based; details: in vivo, 0.5 h; method in brief: as §1
Liver [19] = assay: Biodistribution in ddY mouse liver at 0.1 to 0.4 uCi, iv after 30 mins by gamma counting; assay type: ADME, organism-based; details: in vivo, 0.5 h; method in brief: as §1
Brain [20] = assay: Biodistribution in ddY mouse brain at 0.1 to 0.4 uCi, iv after 30 mins by gamma counting; assay type: ADME, organism-based; details: in vivo, 0.5 h; method in brief: as §1
Blood [21] = assay: Biodistribution in ddY mouse blood at 0.1 to 0.4 uCi, iv after 30 mins by gamma counting; assay type: ADME, organism-based; details: in vivo, 0.5 h; method in brief: as §1
Heart [22] = assay: Biodistribution in ddY mouse heart at 0.1 to 0.4 uCi, iv after 10 mins by gamma counting; assay type: ADME, organism-based; details: in vivo; method in brief: as §1
Pancreas [23] = assay: Biodistribution in ddY mouse pancreas at 0.1 to 0.4 uCi, iv after 10 mins by gamma counting; assay type: ADME, organism-based; details: in vivo; method in brief: as §1
Stomach [24] = assay: Biodistribution in ddY mouse stomach assessed per organ at 0.1 to 0.4 uCi, iv after 10 mins by gamma counting; assay type: ADME, organism-based; details: in vivo; method in brief: as §1
Lung [25] = assay: Biodistribution in ddY mouse lung at 0.1 to 0.4 uCi, iv after 10 mins by gamma counting; assay type: ADME, organism-based; details: in vivo; method in brief: as §1
Spleen [26] = assay: Biodistribution in ddY mouse spleen at 0.1 to 0.4 uCi, iv after 10 mins by gamma counting; assay type: ADME, organism-based; details: in vivo; method in brief: as §1
Intestine [27] = assay: Biodistribution in ddY mouse intestine at 0.1 to 0.4 uCi, iv after 10 mins by gamma counting; assay type: ADME, organism-based; details: in vivo; method in brief: as §1
Liver [28] = assay: Biodistribution in ddY mouse liver at 0.1 to 0.4 uCi, iv after 10 mins by gamma counting; assay type: ADME, organism-based; details: in vivo; method in brief: as §1
Kidney [29] = assay: Biodistribution in ddY mouse kidney at 0.1 to 0.4 uCi, iv after 10 mins by gamma counting; assay type: ADME, organism-based; details: in vivo; method in brief: as §1
Brain [30] = assay: Biodistribution in ddY mouse brain at 0.1 to 0.4 uCi, iv after 10 mins by gamma counting; assay type: ADME, organism-based; details: in vivo; method in brief: as §1
Blood [31] = assay: Biodistribution in ddY mouse blood at 0.1 to 0.4 uCi, iv after 10 mins by gamma counting; assay type: ADME, organism-based; details: in vivo; method in brief: as §1
Pancreas [32] = assay: Biodistribution in ddY mouse pancreas at 0.1 to 0.4 uCi, iv after 2 mins by gamma counting; assay type: ADME, organism-based; details: in vivo; method in brief: as §1
Heart [33] = assay: Biodistribution in ddY mouse heart at 0.1 to 0.4 uCi, iv after 2 mins by gamma counting; assay type: ADME, organism-based; details: in vivo; method in brief: as §1
Stomach [34] = assay: Biodistribution in ddY mouse stomach assessed per organ at 0.1 to 0.4 uCi, iv after 2 mins by gamma counting; assay type: ADME, organism-based; details: in vivo; method in brief: as §1
Lung [35] = assay: Biodistribution in ddY mouse lung at 0.1 to 0.4 uCi, iv after 2 mins by gamma counting; assay type: ADME, organism-based; details: in vivo; method in brief: as §1
Intestine [36] = assay: Biodistribution in ddY mouse intestine at 0.1 to 0.4 uCi, iv after 2 mins by gamma counting; assay type: ADME, organism-based; details: in vivo; method in brief: as §1
Spleen [37] = assay: Biodistribution in ddY mouse spleen at 0.1 to 0.4 uCi, iv after 2 mins by gamma counting; assay type: ADME, organism-based; details: in vivo; method in brief: as §1
Kidney [38] = assay: Biodistribution in ddY mouse kidney at 0.1 to 0.4 uCi, iv after 2 mins by gamma counting; assay type: ADME, organism-based; details: in vivo; method in brief: as §1
Liver [39] = assay: Biodistribution in ddY mouse liver at 0.1 to 0.4 uCi, iv after 2 mins by gamma counting; assay type: ADME, organism-based; details: in vivo; method in brief: as §1
Blood [40] = assay: Biodistribution in ddY mouse blood at 0.1 to 0.4 uCi, iv after 2 mins by gamma counting; assay type: ADME, organism-based; details: in vivo; method in brief: as §1
Brain [41] = assay: Biodistribution in ddY mouse brain at 0.1 to 0.4 uCi, iv after 2 mins by gamma counting; assay type: ADME, organism-based; details: in vivo; method in brief: as §1
[42] = n-octanol-sodium phosphate buffer partition co-efficient, log D of the compound at pH 7.4 by shake flask method; assay type: physicochemical
Method in brief: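 Shake-flask partition between n-octanol and sodium phosphate buffer, pH 7.4, shaken 10 min at room temperature, then centrifuged. Weighed 0.5 mL samples of each layer counted. log D from the ratio of cpm per gram of octanol to cpm per gram of buffer; n = 3.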

- Ratio (Brain [1]): 9
- Drug uptake (Heart [2]): 0.84 % ID/g
- Drug uptake (Pancreas [3]): 1.63 % ID/g
- Drug uptake (Stomach [4]): 5.58 %ID
- Drug uptake (Lung [5]): 2.3 % ID/g
- Drug uptake (Spleen [6]): 4.45 % ID/g
- Drug uptake (Intestine [7]): 23.83 % ID/g
- Drug uptake (Kidney [8]): 6 % ID/g
- Drug uptake (Liver [9]): 7.52 % ID/g
- Drug uptake (Brain [10]): 0.33 % ID/g
- Drug uptake (Blood [11]): 0.56 % ID/g
- Drug uptake (Heart [12]): 1.46 % ID/g
- Drug uptake (Pancreas [13]): 3.55 % ID/g
- Drug uptake (Stomach [14]): 4.63 %ID
- Drug uptake (Lung [15]): 4.38 % ID/g
- Drug uptake (Spleen [16]): 6.02 % ID/g
- Drug uptake (Intestine [17]): 19.47 % ID/g
- Drug uptake (Kidney [18]): 10.25 % ID/g
- Drug uptake (Liver [19]): 8.26 % ID/g
- Drug uptake (Brain [20]): 0.95 % ID/g
- Drug uptake (Blood [21]): 0.85 % ID/g
- Drug uptake (Heart [22]): 2.8 % ID/g
- Drug uptake (Pancreas [23]): 6.92 % ID/g
- Drug uptake (Stomach [24]): 3.71 %ID
- Drug uptake (Lung [25]): 5.62 % ID/g
- Drug uptake (Spleen [26]): 9.14 % ID/g
- Drug uptake (Intestine [27]): 9.11 % ID/g
- Drug uptake (Liver [28]): 16.41 % ID/g
- Drug uptake (Kidney [29]): 11.89 % ID/g
- Drug uptake (Brain [30]): 2.34 % ID/g
- Drug uptake (Blood [31]): 1.18 % ID/g
- Drug uptake (Pancreas [32]): 6.91 % ID/g
- Drug uptake (Heart [33]): 7.79 % ID/g
- Drug uptake (Stomach [34]): 1.71 %ID
- Drug uptake (Lung [35]): 15.8 % ID/g
- Drug uptake (Intestine [36]): 3.82 % ID/g
- Drug uptake (Spleen [37]): 7.6 % ID/g
- Drug uptake (Kidney [38]): 12.98 % ID/g
- Drug uptake (Liver [39]): 17.25 % ID/g
- Drug uptake (Blood [40]): 1.75 % ID/g
- Drug uptake (Brain [41]): 2.97 % ID/g
- logD [42]: 2.14
Structure (SMILES): CNc1c2ccc([125I])cc2nc2ccc(OC)cc12
